Measurements published in ChEMBL document CHEMBL3085690, “Naturally occurring antimicrobial peptide OH-CATH30 selectively regulates the innate immune response to protect against sepsis” (J Med Chem, 2013).
The source made the active and inactive calls. The calls are words filed in the database; no cut-off is given here. Peptide text beside a SMILES is read from it.

Columns and labels:
BMDM [1] = assay: Increase of CXCL2 protein level in mouse BMDM at 20 ug/ml after 18 hrs by ELISA; format: functional
Procedure, shortened: (§1)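 Bone marrow-derived macrophages (RPMI 1640, 10% FCS, 20% L929-conditioned medium) stimulated with peptide for 18 h. Cytokines and chemokines in culture supernatant quantified by sandwich ELISA. Mean ± SD from three independent experiments, unpaired t test.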

Mus musculus [2] = assay: Stimulation of innate immune response in clodronate liposomes treated Kunming mouse monocytes depletion model assessed as increase of CXCL2 production in peritoneal lavage at 10 mg/kg, ip; format: functional, organism-based; set-up: dose 10 mg/kg
Mus musculus [3] = assay: Stimulation of innate immune response in Kunming mouse assessed as increase of neutrophils in peritoneal lavage at 10 mg/kg, ip after 5 hrs; format: functional, organism-based; set-up: dose 10 mg/kg
Procedure, shortened: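 Female Kunming mice were given peptide ip at 10 mg/kg. At 5 h, peritoneal cells were recovered by lavage with 2 mL PBS and counted. Cells were stained with anti-F4/80-PE and GR1-FITC for 30 min at room temperature and typed by flow cytometry: neutrophils GR1+/F4/80−, resident monocytes/macrophages GR1−/F4/80+, inflammatory monocytes GR1+/F4/80+. Data are mean ± SD from three mice, unpaired t test.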

RAW264.7 [4] = assay: Downregulation of TLR4/MD2 complex in plasma membrane in mouse RAW264.7 cells relative to LPS; format: functional
Procedure, shortened: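 RAW 264.7 cells in DMEM with 10% FCS, exposed 30 min to peptide (20 μg/mL) or LPS (1 μg/mL). Washed in ice-cold PBS, stained with PE anti-mouse TLR4/MD2 (2 μg/mL) for 30 min on ice. Surface complex measured by flow cytometry.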

Mus musculus [5] = assay: Stimulation of innate immune response in neutropenic Kunming mouse infected with Pseudomonas aeruginosa ATCC 27853 assessed as increase of number of neutrophils and inflammatory monocytes in peritoneal lavage at 10 mg/kg, ip up to 24 hrs; format: functional, organism-based; set-up: dose 10 mg/kg
Procedure, shortened: (§2)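 Mice were made neutropenic with ip cyclophosphamide, 150 mg/kg on day 0 and 100 mg/kg on day 3. They were then injected ip with peptide at 10 mg/kg. Peritoneal cells were collected up to 24 h afterwards and typed by flow cytometry after GR1/F4/80 staining.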

[6] = Cytotoxicity against mouse BMDM at 5 to 20 ug/ml by LDH release assay
Mus musculus [7] = species: Mus musculus; assay: Activation of JNK in mouse BMDM assessed as phosphorylation at 10 ug/ml by Western blotting
Procedure, shortened: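 BMDMs cultured in RPMI 1640 with 10% FCS and 20% L929-conditioned medium. Lysates separated by 10% SDS-PAGE, blotted to PVDF and blocked in 5% BSA. Probed for phospho-JNK/JNK or phospho-p38/p38, then HRP goat anti-rabbit IgG, chemiluminescence read-out.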

Mus musculus [8] = assay: Stimulation of innate immune response in neutropenic Kunming mouse infected with Pseudomonas aeruginosa ATCC 27853 assessed as reduction of bacterial burden in peritoneal lavage at 10 mg/kg, ip relative to control; format: functional; set-up: scale not given: the % may be the effect or the level left; details: route intraperitoneal
Procedure, shortened: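 Mice were made neutropenic with cyclophosphamide ip, 150 mg/kg on day 0 and 100 mg/kg on day 3. Peptide was given ip at 10 mg/kg 5 h before ip bacterial infection on day 5 (n = 10). Viable bacteria in the peritoneal cavity were counted 8 h after inoculation, and groups were compared by unpaired t test.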

[9] = Cytotoxicity against mouse BMDM at 5 to 20 ug/ml by MTT assay
Mus musculus [10] = assay: Stimulation of innate immune response in neutropenic Kunming mouse infected with Pseudomonas aeruginosa ATCC 27853 assessed as increase of resident monocytes/macrophagess in peritoneal lavage at 10 mg/kg, ip; format: functional, organism-based; set-up: dose 10 mg/kg; procedure, shortened: as §2
[11] = Induction of IL-1beta mRNA up-regulation in mouse BMDM at 20 ug/ml after 3 hrs by qRT-PCR analysis relative to control; format: functional
Procedure, shortened: (§3)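 Murine BMDMs stimulated with peptide, then target mRNA quantified by qRT-PCR. Expression normalized to GAPDH, with untreated cells set to 1.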

RAW264.7 [12] = assay: Inhibition of LPS-induced nitric oxide production in mouse RAW264.7 cells 2 to 50 ug/ml after 6 hrs by ELISA; format: functional, cell-based
Mus musculus [13] = assay: Stimulation of innate immune response in Kunming mouse assessed as protection against CLP-induced mortality by measuring survival rate at 10 mg/kg, ip administered 12 hrs before bacterial infection measured up to 7 days; format: functional; details: route intraperitoneal
Mus musculus [14] = assay: Stimulation of innate immune response in Kunming mouse assessed as protection against drug-resistant Staphylococcus aureus-induced mortality by measuring survival rate at 10 mg/kg, ip administered 5 hrs before bacterial infection measured up to 7 days; format: functional; details: route intraperitoneal
Procedure, shortened: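 Female Kunming mice (18−22 g) were dosed ip in sterile saline at 10 mg/kg, 5 h before ip challenge with clinical drug-resistant isolates: E. coli (n = 12), P. aeruginosa (n = 10) or S. aureus (n = 15). Survival was recorded for up to 7 days, with checks every 6 h and euthanasia by CO2 at the humane end point.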

Mus musculus [15] = assay: Stimulation of innate immune response in Kunming mouse assessed as increase of CCL2 level in peritoneal lavage at 10 mg/kg, ip after 5 hrs; format: functional, organism-based; set-up: dose 10 mg/kg
Procedure, shortened: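 Female Kunming mice (18−22 g) received a single ip injection of peptide at 10 mg/kg in sterile saline. Peritoneal lavage was collected in 2 mL of cold sterile saline 5 h later, and cytokines and chemokines were measured by ELISA. Data are mean ± SD from four mice, compared by unpaired t test.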

BMDM [16] = assay: Increase of CXCL2 production in mouse BMDM after 6 hrs by ELISA in presence of KN-62; format: functional
BMDM [17] = assay: Increase of IL-6 protein level in mouse BMDM at 20 ug/ml after 18 hrs by ELISA; format: functional; procedure, shortened: as §1
[18] = Induction of IL-10 mRNA up-regulation in mouse BMDM at 20 ug/ml after 3 hrs by qRT-PCR analysis relative to control; format: functional; procedure, shortened: as §3
Mus musculus [19] = assay: Stimulation of innate immune response in Kunming mouse assessed as protection against Staphylococcus aureus ATCC 25923-induced mortality by measuring survival rate at 10 mg/kg, ip administered 5 hrs before bacterial infection measured up to 7 days; format: functional; details: route intraperitoneal
Procedure, shortened: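 Female Kunming mice (18−22 g) received a single ip dose in sterile saline 5 h before ip challenge with P. aeruginosa 27853 (8 × 10^7 CFU/mouse; n = 8) or S. aureus 25923 (2 × 10^8 CFU/mouse; n = 10). Mice were checked every 6 h for up to 7 days, with a humane end point. Curves were compared by log-rank test.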

BMDM [20] = assay: Increase of CXCL2 production in mouse BMDM after 6 hrs by ELISA in presence of CD14 Ab; format: functional
BMDM [21] = assay: Induction of CCL7 mRNA up-regulation in mouse BMDM at 20 ug/ml after 3 hrs by qRT-PCR analysis; format: functional; procedure, shortened: as §3
[22] = Increase of CXCL2 production in mouse BMDM after 6 hrs by ELISA in presence of MEK1/2 inhibitor U0126; format: functional
RAW264.7 [23] = assay: Inhibition of LTA-induced TNFalpha production in mouse RAW264.7 cells 2 to 50 ug/ml after 6 hrs by ELISA; format: functional, cell-based
BMDM [24] = assay: Increase of IL-1beta protein level in mouse BMDM at 20 ug/ml after 18 hrs by ELISA; format: functional; procedure, shortened: as §1

For `CC[C@H](C)[C@H](NC(=O)[C@@H](NC(=O)[C@H](CCCNC(=N)N)NC(=O)[C@@H]1CCCN1C(=O)[C@H](CCCCN)NC(=O)[C@H](CCCCN)NC(=O)[C@H](Cc1ccccc1)NC(=O)[C@H](Cc1ccccc1)NC(=O)[C@H](CCCCN)NC(=O)[C@H](CCCCN)NC(=O)[C@H](C)NC(=O)[C@H](CCCNC(=N)N)NC(=O)[C@H](CCCCN)NC(=O)[C@H](CCCCN)NC(=O)[C@@H](NC(=O)[C@H](CO)NC(=O)[C@H](CC(N)=O)NC(=O)[C@H](CCCCN)NC(=O)[C@H](CC(C)C)NC(=O)[C@H](CCCCN)NC(=O)[C@H](CCCCN)NC(=O)[C@H](Cc1ccccc1)NC(=O)[C@H](Cc1ccccc1)NC(=O)[C@@H](N)CCCCN)C(C)C)C(C)C)C(=O)NCC(=O)N[C@H](C(=O)N[C@@H](CO)C(=O)N[C@H](C(=O)N1CCC[C@H]1C(=O)N[C@@H](Cc1ccccc1)C(=O)O)[C@@H](C)CC)C(C)C` (H-KFFKKLKNSVKKRAKKFFKKPRVIGVSIPF-OH), the Activity (BMDM [1]) was “Active”, the Activity (Mus musculus [2]) was “inactive” and the Activity (Mus musculus [3]) was “Active”. The Activity (RAW264.7 [4]) was 20%, the Activity (Mus musculus [5]) was “inactive” and the Activity [6] was “Non-toxic”. The Activity (Mus musculus [7]) was “Active”, the Activity (Mus musculus [8]) was 40% and the Activity [9] was “Non-toxic”. The Activity (Mus musculus [10]) was “Active”, the “fold change (FC)” value [11] was 2.5 and the inhibition (RAW264.7 [12]) was “Active”. The survival at 10 mg/kg (Mus musculus [13]) was 70%, the survival at 10 mg/kg (Mus musculus [14]) was 63% and the Activity (Mus musculus [15]) was “Active”. For the same compound, the Activity (BMDM [16]) was “Active”, the Activity (BMDM [17]) was “inactive” and the “fold change (FC)” value [18] was 5. The survival at 10 mg/kg (Mus musculus [19]) was > 60%, the Activity (BMDM [20]) was “Active” and the Activity (BMDM [21]) was “Active”. The Activity [22] was 979.6 pg/mL, the inhibition (RAW264.7 [23]) was “inactive” and the Activity (BMDM [24]) was “inactive”.
